Test [1] deals with T1, Activin receptor type-1B (Homo sapiens) (UniProt P36896).
T1 sequence (whole entry): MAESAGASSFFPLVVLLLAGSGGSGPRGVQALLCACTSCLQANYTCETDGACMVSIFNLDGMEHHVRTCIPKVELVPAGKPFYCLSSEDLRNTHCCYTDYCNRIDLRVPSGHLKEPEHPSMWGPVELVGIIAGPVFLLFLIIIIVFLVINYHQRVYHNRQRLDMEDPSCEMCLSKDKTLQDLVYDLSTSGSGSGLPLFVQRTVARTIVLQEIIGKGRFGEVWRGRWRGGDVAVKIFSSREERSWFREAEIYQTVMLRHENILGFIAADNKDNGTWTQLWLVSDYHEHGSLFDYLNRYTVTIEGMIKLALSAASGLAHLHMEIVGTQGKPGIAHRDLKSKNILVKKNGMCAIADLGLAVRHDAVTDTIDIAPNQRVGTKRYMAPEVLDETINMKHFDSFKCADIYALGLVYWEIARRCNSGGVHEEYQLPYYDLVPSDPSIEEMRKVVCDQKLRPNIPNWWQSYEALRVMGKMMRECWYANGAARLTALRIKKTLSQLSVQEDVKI
As to conditions: 2.5 uM.

The target of test [2] is T2, Activin receptor type-1C (Homo sapiens) (UniProt Q8NER5).
T2 sequence (whole entry): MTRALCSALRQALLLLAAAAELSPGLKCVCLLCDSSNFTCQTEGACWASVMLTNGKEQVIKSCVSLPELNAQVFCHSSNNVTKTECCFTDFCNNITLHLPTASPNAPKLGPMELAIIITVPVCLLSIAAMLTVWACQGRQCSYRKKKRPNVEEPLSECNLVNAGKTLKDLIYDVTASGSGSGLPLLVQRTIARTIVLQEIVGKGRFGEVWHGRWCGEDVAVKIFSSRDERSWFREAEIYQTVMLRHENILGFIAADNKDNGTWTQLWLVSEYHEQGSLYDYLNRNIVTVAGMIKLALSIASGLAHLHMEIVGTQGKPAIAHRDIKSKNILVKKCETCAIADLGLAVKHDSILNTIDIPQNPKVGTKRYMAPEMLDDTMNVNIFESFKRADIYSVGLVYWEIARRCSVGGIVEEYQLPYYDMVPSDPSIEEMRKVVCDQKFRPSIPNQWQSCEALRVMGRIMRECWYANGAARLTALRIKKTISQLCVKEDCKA
As to conditions: 2.5 uM.

The target in a further test is TGF-beta receptor type-2 (Homo sapiens, UniProt P37173). The experiment in a line: Inhibition of TGBR2 signaling in human HEK293T cells assessed as inhibition of SMAD activation after 2 to 22 hrs by dual Luciferase Assay. The test is classed as cell-based, HEK-293T.
The subject of a further test is HEK-293T. Briefly: Inhibition of Activin receptor signaling in activin A-stimulated human HEK293T cells assessed as inhibition of SMAD activation at 2.5 uM after 2 to 22 hrs by dual Luciferase Assay. Format: cell-based. In outline:
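HEK-293T cells bulk co-transfected with an SBE-4–firefly luciferase reporter and a TK-driven Renilla plasmid for normalization, in DMEM with 2% FBS. After 12–14 h, cells were replated at 25,000/well in DMEM with 1% FBS and rested 2 h. Compound was then added with Activin A (10 ng/mL) for 20–22 h. Dual luciferase read-out was compared with DMSO, run in triplicate, with ≥2 independent experiments.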

Test [3] can be described thus: Inhibition of calcium transients in mouse HL-1 cells after 10 mins using Fluo-4 by fluorescene assay. The test is classed as functional. In outline:
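HL-1 murine atrial cells plated at 25,000/well on gelatin (0.02%)/fibronectin (5 μg/mL) in Claycomb medium with 10% FBS and 0.1 mM norepinephrine. Loaded with Hoechst 33342 and Fluo-4 for 30 min at 37 °C, then 30 min at room temperature. Washed with Tyrode's (pH 7.4); compound in Tyrode's 10 min at room temperature. 10 s videos at 33 frames/s; kinetic parameters from image analysis.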

Another test has as its system J1 (Mus musculus). Briefly: Inhibition of mesoderm formation in mouse J1 cells carrying brachyury/T-GFP compound treated on day 1 measured on day 4 of differentiation by flow cytometry. (A flow cytometer gives signals particle by particle.)
In test [4] the test system is CGR8. Briefly: Promotion of cardiogenesis in mouse CGR8 cells carrying Myh6-GFP compound treated at 2.5 uM on days 3 to 5 measured on day 10 post differentiation by GFP reporter assay. Format: functional, cell-based. A digest of the protocol: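 CGR8 mESCs carrying a Myh6 (α-MHC)-GFP reporter seeded in LIF-free high-glucose DMEM with 10% FBS to differentiate. Compound given on days 3–5; α-MHC-GFP fluorescence quantified by high-content imaging on day 10. Data normalized at lower concentrations.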
For orientation: In a reporter assay the amount or activity of a reporter protein is the signal.

Test [5] relates to CGR8. Briefly: Promotion of cardiogenesis in mouse CGR8 cells carrying Myh6-GFP compound treated at 5 uM on days 3 to 5 measured on day 10 post differentiation by GFP reporter assay. The test is classed as functional, cell-based. A digest of the protocol:
(§1)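 Differentiation used CGR8 mESCs carrying a Myh6 (α-MHC)-GFP reporter, seeded in LIF-free high-glucose DMEM with 10% FBS. Compound was given on days 3–5 of differentiation. α-MHC-GFP fluorescence was quantified by high-content imaging on day 10, and data were normalized.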

Test [6] deals with CGR8. The experiment in a line: Inhibition of cardiogenesis in mouse CGR8 cells carrying Myh6-GFP compound treated at high concentration on days 3 to 5 measured on day 10 post differentiation by GFP reporter assay. The test is classed as functional, cell-based. In outline:
as §1

The subject of test [7] is CGR8. The experiment in a line: Promotion of cardiogenesis in mouse CGR8 cells carrying Myh6-GFP compound treated at 1 to 5 uM on days 3 to 5 measured on day 10 post differentiation by GFP reporter assay. The test is classed as functional, cell-based. A digest of the protocol:
as §1

Each structure is given as a SMILES string. Calls of active or inactive are those of the source. The rule behind the calls is not given here.

Sequence of TGF-beta receptor type-2 (P37173 whole entry): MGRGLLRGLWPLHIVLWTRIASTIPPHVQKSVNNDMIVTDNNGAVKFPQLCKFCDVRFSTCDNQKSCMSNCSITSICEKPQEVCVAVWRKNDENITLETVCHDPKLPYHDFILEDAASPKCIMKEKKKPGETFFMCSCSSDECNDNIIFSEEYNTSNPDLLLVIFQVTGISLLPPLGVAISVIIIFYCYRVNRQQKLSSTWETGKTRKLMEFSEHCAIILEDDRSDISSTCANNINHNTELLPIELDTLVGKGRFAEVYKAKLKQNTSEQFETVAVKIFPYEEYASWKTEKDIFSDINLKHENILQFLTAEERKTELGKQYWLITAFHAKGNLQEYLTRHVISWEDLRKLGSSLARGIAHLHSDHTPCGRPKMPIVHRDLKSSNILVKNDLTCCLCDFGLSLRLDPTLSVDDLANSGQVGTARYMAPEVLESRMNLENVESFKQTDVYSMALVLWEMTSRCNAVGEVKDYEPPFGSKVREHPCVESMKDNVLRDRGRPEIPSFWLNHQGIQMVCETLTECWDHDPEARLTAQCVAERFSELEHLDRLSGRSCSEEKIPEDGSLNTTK

With `NC(=O)c1ccc(-c2nc(-c3ccccn3)c(-c3ccc4c(c3)OCO4)[nH]2)cc1`, the inhibition in test [1] and in test [2] was 99% throughout.

For the compound `CCOC(=O)C1=C(C)NC2=C(C(=O)CC(C)(C)C2)C1c1ccc(-c2ccccc2)cc1` (racemic) [listing 1 of 2 here], the IC50 (commonly the concentration that gives 50% inhibition) at TGF-beta receptor type-2 was found to be 0.85 µM.

With `CCOC(=O)C1=C(C)NC2=C(C(=O)CC(C)(C)C2)C1c1ccc(-c2ccccc2)cc1` (racemic) [listing 2 of 2 here], the inhibition (in general, the percentage by which the read-out fell short of the control) in the test with HEK-293T was determined as 51%.

With `COC(=O)C1=C(C)NC2=C(C(=O)CC(C)(C)C2)C1c1cccc(-c2ccc3[nH]ccc3c2)c1` (racemic), the inhibition with HEK-293T is 24%.

`CCCC1CC(=O)C2=C(C1)NC(C)=C(C(=O)OC)C2c1ccc(-c2ccccc2)cc1` (single isomer, unassigned; (+)) [listing 1 of 2 here]: the “inhibition (INH)” value in test [3] came to 58%.

As for `CCCC1CC(=O)C2=C(C1)NC(C)=C(C(=O)OC)C2c1ccc(-c2ccccc2)cc1` (single isomer, unassigned; (+)) [listing 2 of 2 here], the inhibition result with J1 (Mus musculus) is “Active”. The result in the test with CGR8 [4] was Active.

Turning to `COC(=O)C1=C(C)NC2=C(C(=O)CC(C)(C)C2)C1c1cccc(-c2ccc3[nH]ccc3c2)c1` (single isomer, unassigned; (+)), the inhibition in the test on HEK-293T was found to be 55%. Also, the inhibition result with J1 (Mus musculus) is “Active”.

In the case of `CCCC1CC(=O)C2=C(C1)NC(C)=C(C(=O)OC)C2c1ccc(-c2ccccc2)cc1` (single isomer, unassigned; (-)) [listing 1 of 2 here], the “inhibition (INH)” value in test [3] came out at 85%.

As for `CCCC1CC(=O)C2=C(C1)NC(C)=C(C(=O)OC)C2c1ccc(-c2ccccc2)cc1` (single isomer, unassigned; (-)) [listing 2 of 2 here], the inhibition entry in the test on J1 (Mus musculus) was “Active”. Moreover, the result in the test with CGR8 [4] was inactive.

As for `COC(=O)C1=C(C)NC2=C(C(=O)CC(C)(C)C2)C1c1cccc(-c2ccc3[nH]ccc3c2)c1` (single isomer, unassigned; (-)), in the test on HEK-293T, the inhibition amounted to 68%.

As to `CCOC(=O)C1=C(C)NC2=C(C(=O)CC(C)(C)C2)C1c1ccc(-c2ccccc2)cc1` (stereo in doubt; (+)1) [listing 1 of 2 here], the IC50 at TGF-beta receptor type-2 turned out to be 0.46 µM. The “inhibition (INH)” value in test [3] is reported as 44%.

In the case of `CCOC(=O)C1=C(C)NC2=C(C(=O)CC(C)(C)C2)C1c1ccc(-c2ccccc2)cc1` (stereo in doubt; (+)1) [listing 2 of 2 here], the inhibition with HEK-293T was 49%; with CGR8 [6] it was “Dose-dependent effect”. In addition, the inhibition entry with J1 (Mus musculus) was “Active”. The result with CGR8 [5] and with CGR8 [7] was Active.

Consider `CCOC(=O)C1=C(C)NC2=C(C(=O)CC(C)(C)C2)C1c1ccc(-c2ccccc2)cc1` (stereo in doubt; (-)1) [listing 1 of 2 here], for which the IC50 at TGF-beta receptor type-2 was 6.9 µM. Further, the “inhibition (INH)” value in test [3] worked out at 87%.

Regarding `CCOC(=O)C1=C(C)NC2=C(C(=O)CC(C)(C)C2)C1c1ccc(-c2ccccc2)cc1` (stereo in doubt; (-)1) [listing 2 of 2 here], in the test on HEK-293T, the inhibition was 41%. Moreover, the inhibition result in the test on J1 (Mus musculus) is “Active”. Moreover, in the test on CGR8 [7], the result was Active.

As to `COC(=O)C1=C(C)NC(C)=C(C(=O)OC)C1c1ccccc1[N+](=O)[O-]` [NIFEDIPINE], the “inhibition (INH)” value in test [3] turned out to be 66%.

For the origin of these results see ChEMBL document CHEMBL2177004, “Synthesis and SAR of b-annulated 1,4-dihydropyridines define cardiomyogenic compounds as novel inhibitors of TGFβ signaling” (J Med Chem, 2012).
